Measurements reported in ChEMBL document CHEMBL3232721, “4-Oxo-1,4-dihydro-quinoline-3-carboxamides as BACE-1 inhibitors: synthesis, biological evaluation and docking studies” (Eur J Med Chem, 2014).
pIC50: −log10 of the molar value.

Key:
Beta-secretase 1 [1] = target: T1, Beta-secretase 1 (Homo sapiens, UniProt P56817); assay: Inhibition of BACE-1 (unknown origin) at 10 uM by FRET assay relative to control
Outline: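 FRET-based BACE-1 activity kit used per the kit protocol, except total reaction volume was cut to […]. Each compound tested at a single concentration of 10 µM. Result given as percent inhibition of BACE-1 activity, from two independent experiments.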

Beta-secretase 1 [2] = target: T1, Beta-secretase 1; assay: Inhibition of BACE-1 (unknown origin) by FRET assay
Outline: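 BACE-1 FRET kit assay following the kit protocol, with total reaction volume reduced to […]. Compounds exceeding 50% inhibition at the single-point screen were retested across several concentrations. IC50 derived from linear regression parameters, reported as the mean of at least two experiments.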

HEK293 = assay: Cytotoxicity against HEK293 cells after 72 hrs by CellTiterGlo assay; type: cell-based; settings: Homo sapiens, HEK293, 72 h
Outline: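 HEK293 grown in DMEM with 10% FBS, 100 units/mL penicillin and 100 units/mL streptomycin at 37 °C, 5% CO2. Seeded at 1000 cells/well in 384-well format, then exposed to test agents from a top working level of […], serially diluted threefold ten more times. Staurosporine positive control. After 72 h, CellTiter Glo reagent (10%) added and ATP luminescence read. IC50 taken from log dose–viability curves.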

T1 sequence (P56817 whole entry): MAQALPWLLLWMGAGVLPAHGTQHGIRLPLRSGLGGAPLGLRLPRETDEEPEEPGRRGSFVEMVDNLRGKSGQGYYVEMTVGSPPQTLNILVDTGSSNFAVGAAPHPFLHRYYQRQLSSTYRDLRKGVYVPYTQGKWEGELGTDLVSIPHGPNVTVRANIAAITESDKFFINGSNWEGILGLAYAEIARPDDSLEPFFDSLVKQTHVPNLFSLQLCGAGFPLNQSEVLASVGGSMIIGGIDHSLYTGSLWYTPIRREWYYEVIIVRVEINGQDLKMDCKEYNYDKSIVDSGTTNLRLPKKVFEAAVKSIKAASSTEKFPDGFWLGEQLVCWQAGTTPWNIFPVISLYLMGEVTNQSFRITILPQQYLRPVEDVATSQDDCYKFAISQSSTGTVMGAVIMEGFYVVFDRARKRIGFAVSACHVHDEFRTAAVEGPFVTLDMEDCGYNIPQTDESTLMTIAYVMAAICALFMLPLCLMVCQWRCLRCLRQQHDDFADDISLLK

Row | inhibition (Beta-secretase 1 [1]) [%] | pIC50 (Beta-secretase 1 [2]) | Structure (SMILES) | pIC50 (HEK293)
1 | 77.8 | 4.94 | Cc1ccccc1-c1ccc2[nH]cc(C(=O)NC3CCCCC3)c(=O)c2c1 | < 4.30
2 | 77.6 | 5.72 | Cc1ccccc1-c1ccc2[nH]cc(C(=O)NCc3cccc(Br)c3)c(=O)c2c1 | < 4.30
3 | – | – | CN[C@@H]1C[C@H]2O[C@@](C)([C@@H]1OC)n1c3ccccc3c3c4c(c5c6ccccc6n2c5c31)C(=O)NC4 [STAUROSPORINE] | 7.25
4 | 67.4 | 5.21 | Cc1ccccc1-c1ccc2[nH]cc(C(=O)NCc3cccc(C(F)(F)F)c3)c(=O)c2c1 | < 4.30
5 | 30.4 | – | O=C(NCc1ccc(F)cc1)c1c[nH]c2ccc(S(=O)(=O)Nc3cccc(C(F)(F)F)c3)cc2c1=O | –
6 | 32.9 | – | Cc1ccccc1-c1ccc2[nH]cc(C(=O)NCc3ccco3)c(=O)c2c1 | –
7 | 35.7 | – | O=C(NCc1cccnc1)c1c[nH]c2ccc(S(=O)(=O)Nc3cccc(C(F)(F)F)c3)cc2c1=O | –
8 | 71.1 | 5.79 | O=C(NCc1ccco1)c1c[nH]c2ccc(S(=O)(=O)Nc3cccc(C(F)(F)F)c3)cc2c1=O | < 4.30
9 | 11.3 | – | O=C(NCc1ccc2c(c1)OCO2)c1c[nH]c2ccccc2c1=O | –
10 | 73.5 | 5.66 | COc1cccc(CNC(=O)c2c[nH]c3ccc(S(=O)(=O)Nc4cccc(C(F)(F)F)c4)cc3c2=O)c1 | < 4.30
11 | 84.6 | 5.73 | O=C(NCc1cccc(F)c1)c1c[nH]c2ccc(S(=O)(=O)Nc3cccc(C(F)(F)F)c3)cc2c1=O | < 4.30
12 | 12.3 | – | Cc1ccccc1-c1ccc2[nH]cc(C(=O)NCc3cccc(F)c3)c(=O)c2c1 | –
13 | 50.4 | 5.15 | COc1ccc(CNC(=O)c2c[nH]c3ccc(S(=O)(=O)Nc4cccc(C(F)(F)F)c4)cc3c2=O)cc1 | < 4.30
14 | 10.2 | – | Cc1ccccc1-c1ccc2[nH]cc(C(=O)NCc3cccnc3)c(=O)c2c1 | –
15 | 38.1 | – | Cc1ccccc1-c1ccc2[nH]cc(C(=O)NCc3ccc(C(F)(F)F)cc3)c(=O)c2c1 | –
16 | 65.6 | 5.14 | O=C(NC1CCCCC1)c1c[nH]c2ccc(S(=O)(=O)Nc3cccc(C(F)(F)F)c3)cc2c1=O | < 4.30
